In ChEMBL document CHEMBL2034896, “Terpenoids from Chloranthus serratus and their anti-inflammatory activities” (J Nat Prod, 2012):

Tested on: RAW264.7
Assay: Antiinflammatory activity in mouse RAW264.7 cells assessed as inhibition of LPS-stimulated nitric oxide production pretreated for 2 hrs before LPS challenge measured after 18 hrs by Griess method
Assay type: functional, cell-based
How it was run: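 Murine RAW264.7 macrophages are stimulated with LPS, and NO released into the medium is measured. The read-out is an IC50.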

Compound | IC50 [µM]
COC(=O)/C(C)=C1/C(=O)[C@H](O)[C@]2(C)C3=C1[C@]14OC(=O)C(COC(C)=O)=C1C[C@H]1C[C@H]5C[C@H]5[C@]1(C)[C@@H]4C[C@]3(O)[C@H]1C[C@H]12 [SHIZUKAOL D] | 7.22
CCO[C@]12OC(=O)C(C)=C1C1=C3[C@@](C)(C2=O)[C@@H]2C[C@@H]2[C@@]3(O)C[C@@H]2[C@]13OC(=O)C1=C3C[C@H]3[C@](O)(COC(=O)/C(C)=C/COC(=O)CCC(=O)OC1)[C@H]1C[C@H]1[C@]23C | > 10
C=C1C[C@@H](O)[C@H]2C(C)(C)[C@@H](O)CC[C@]2(C)[C@H]1C/C=C(\C)C=O | > 10
COC(=O)/C(C)=C1\C(=O)[C@H](O)[C@]2(C)C3=C(C[C@@H]4[C@]5(OC(=O)C6=C5C[C@H]5[C@](O)(COC(=O)/C(C)=C/COC(=O)CCC(=O)OC6)[C@H]6C[C@H]6[C@]45C)[C@H]31)[C@H]1C[C@H]12 [SHIZUKAOL B] | 0.15
C=C1CC[C@H]2C(C)(C)[C@@H](O)CC[C@]2(C)[C@H]1C/C=C(\C)C=O | > 10

The next lines start with the values.

IC50 [µM] | Compound
> 10 | CC1=C2C[C@@H]3[C@](C)(CCC[C@]3(C)O)C[C@]2(O)OC1=O
0.47 | C[C@@H]1C[C@H]2[C@@H]3CCC4=CC(=O)C=C[C@]4(C)[C@@]3(F)[C@@H](O)C[C@]2(C)[C@@]1(O)C(=O)CO [DEXAMETHASONE]
> 10 | C=C1CC[C@@H]2[C@](C)(O)C[C@@]3(O)OC(=O)C(C)=C3[C@@]2(O)C1
> 10 | CC1=C2C[C@@H]3[C@](C)(CCC[C@]3(C)O)C[C@@H]2OC1=O
0.22 | CC1=C2C3=C4C(=C[C@@H]5[C@]36OC(=O)C3=C6C[C@H]6[C@](O)(COC(=O)/C(C)=C/COC(=O)CCC(=O)OC3)[C@H]3C[C@H]3[C@]56C)[C@H]3C[C@H]3[C@]4(C)[C@@H](O)[C@@]2(O)OC1=O
